Assays:
[1] = tested on: L1210; experiment: Ability to inhibit growth of L1210 leukemic cell lines was determined in an in vitro MTT assay.; assay type: functional, cell-based; conditions: Mus musculus
Summary of the method: (§1)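 Murine leukemia cells in RPMI 1640 with 10% heat-inactivated FCS, 2-mercaptoethanol; exponentially growing at 10^6 cells/mL, exposed to varying drug concentrations (DMSO stock, final 0.5% DMSO; controls same) for 1 h at 37 °C, washed twice with ice-cold PBS, resuspended at 2 × 10^5/mL in drug-free medium, cultured 72 h. IC50 = concentration giving 50% growth inhibition versus untreated controls.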

[2] = tested on: MES-SA; experiment: Ability to inhibit growth of doxorubicin-sensitive (MES-SA) uterine sarcoma cell line was determined in an in vitro MTT assay.; assay type: functional, cell-based; conditions: Homo sapiens
Summary of the method: (§2)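 Uterine sarcoma cells in Waymouth's/McCoy's 5A with 15% FCS and insulin. MES-SA seeded at 4 × 10^3, MES-SA/DOX at 6 × 10^3 per well, attached 16–24 h, then given drug-containing medium (final DMSO 0.5%) for 72 h. MTT added for 3 h at 37 °C, formazan dissolved in DMSO, OD read at 570 nm. IC50 versus untreated controls.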

[3] = tested on: MES-SA; experiment: Ability to inhibit growth of doxorubicin-resistant (MES-SA/DOX) uterine sarcoma cell line was determined in an in vitro MTT assay.; assay type: functional, cell-based; conditions: Homo sapiens; summary of the method: as §2
[4] = tested on: P388; experiment: Ability to inhibit growth of P388 leukemic cell line was determined in an in vitro MTT assay.; assay type: functional, cell-based; conditions: Mus musculus; summary of the method: as §1
[5] = tested on: KBM-3 cell line; experiment: Ability to inhibit growth of human myelogenous leukemic cell line KBM-3 was determined in an in vitro clonogenic assay.
[6] = tested on: KBM-3/DOX cell line; experiment: Ability to inhibit growth of human myelogenous leukemic cell line KBM-3 variant namely KBM-3/DOX, was determined in an in vitro clonogenic assay.

| IC50 [1] | IC50 [4] | IC50 [5] | IC50 [6] | Compound | IC50 [2] | IC50 [3] |
| --- | --- | --- | --- | --- | --- | --- |
| 200 nM | 1220 nM | 26 nM | 490 nM | COc1cccc2c1C(=O)c1c(O)c3c(c(O)c1C2=O)C[C@@](O)(C(=O)CO)C[C@@H]3O[C@H]1C[C@H](N)[C@H](O)[C@H](C)O1 [DOXORUBICIN] | 40 nM | 4200 nM |
| 2100 nM | 2900 nM | – | – | COc1cccc2c1C(=O)c1c(O)c3c(c(O)c1C2=O)C[C@](O)(C(=O)CO)C[C@@H]3OC1CC(NC(=O)CCl)C(O)C(C)O1 (stereo partly specified) | 400 nM | 2700 nM |
| 2100 nM | 1500 nM | 140 nM | 160 nM | COc1cccc2c1C(=O)c1c(O)c3c(c(O)c1C2=O)C[C@](O)(C(=O)CO)C[C@@H]3OC1CC(NC(=O)CBr)C(O)C(C)O1 (stereo partly specified) | 200 nM | 800 nM |

| Compound | IC50 [1] | IC50 [4] | IC50 [5] | IC50 [6] | IC50 [2] | IC50 [3] |
| --- | --- | --- | --- | --- | --- | --- |
| COc1cccc2c1C(=O)c1c(O)c3c(c(O)c1C2=O)C[C@](O)(C(=O)CO)C[C@@H]3OC1CC(NC(=O)c2ccc(S(=O)(=O)F)cc2)C(O)C(C)O1 (stereo partly specified) | 6900 nM | 7700 nM | – | – | 3800 nM | 6900 nM |
| COc1cccc2c1C(=O)c1c(O)c3c(c(O)c1C2=O)C[C@](O)(C(=O)CO)C[C@@H]3OC1CC(NC(=O)N(CCCl)N=O)C(O)C(C)O1 (stereo partly specified) | 2900 nM | 2900 nM | 210 nM | 250 nM | 800 nM | 7700 nM |

Reference: ChEMBL document CHEMBL1125235, “Doxorubicin analogues incorporating chemically reactive substituents” (J Med Chem, 1991)
